Data as given in ChEMBL document CHEMBL5614410, “Design, Synthesis, and Evaluation of p53Y220C Acetylation Targeting Chimeras (AceTACs)” (J Med Chem, 2024).
pEC50: −log10 of the molar value. The source made the active and inactive calls. The calls are words filed in the database; no cut-off is given here.

Tests used:
[1] = tested on: CREB-binding protein/Histone acetyltransferase p300/Cellular tumor antigen p53 (Homo sapiens), P04637+Q09472+Q92793 [Y220C]; assay: AceTAC activity at FLAG-tagged p53Y220C mutant (unknown origin) expressed in human NCI-H1299 cells expressing p300/CBP assessed as increase in p53 acetylation at lysine 382 residue at 10 uM incubated for 24 hrs by western blot analysis relative to control; assay type: cell-based
Method in brief: (§1)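 NCI-H1299 (p53Y220C) cells were treated at 0.1–10 μM (0.1, 0.3, 1, 3 or 10 μM) for 24 h. Lysates were Western blotted for p53 and p53K382ac, with vinculin as loading control. p53K382ac was normalised to total p53Y220C and quantified from two or three independent experiments.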

[2] = tested on: CREB-binding protein/Histone acetyltransferase p300/Cellular tumor antigen p53 (Homo sapiens), P04637+Q09472+Q92793 [Y220C]; assay: AceTAC activity at FLAG-tagged p53Y220C mutant (unknown origin ) expressed in human NCI-H1299 cells expressing p300/CBP assessed as increase in p53 acetylation at lysine 382 residue at 1 uM incubated for 24 hrs by western blot analysis; assay type: cell-based
Method in brief: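 NCI-H1299 cells stably expressing p53Y220C, treated 24 h at 1 or 10 μM. Lysates were Western blotted for total p53 and p53 K382ac, with vinculin as loading control. Blots are representative of at least two independent experiments.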

NCI-H1299 [3] = assay: Antiproliferative activity against human NCI-H1299 cells expressing p53Y220C mutant assessed as reduction in cell viability incubated for 3 days by WST-8 assay; assay type: functional; settings: NCI-H1299, 72 h, time 3 day
Method in brief: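 NCI-H1299 p53Y220C cells were exposed to compound over a concentration range for 72 h, in some runs after 72 h of control or p300 siRNA, before the viability read-out. Values are mean ± SD of three independent experiments.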

[4] = tested on: CREB-binding protein/Histone acetyltransferase p300/Cellular tumor antigen p53 (Homo sapiens), P04637+Q09472+Q92793 [Y220C]; assay: Induction of interaction between FLAG-tagged p53Y220C mutant (unknown origin) and p300/CBP expressed in human NCI-H1299 cells assessed as ternary complex formation at 10 uM incubated for 24 hrs by co-immunoprecipitation analysis; assay type: cell-based
Method in brief: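 NCI-H1299 p53-null and p53Y220C cells were treated with DMSO or compound at 10 μM for 24 h. p53-FLAG pull-down was followed by Western blotting for associated p300. Representative of two independent experiments.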

NCI-H1299 [5] = assay: Antiproliferative activity against human NCI-H1299 cells expressing p53Y220C mutant and transfected with p300 siRNA assessed as reduction in cell viability at 0.47 to 15 uM incubated for 3 days by WST-8 assay; assay type: functional, cell-based; settings: dose 0.47-15 µM, time 3.0 day
Method in brief: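 NCI-H1299 p53Y220C cells were first transfected with p300 siRNA for 72 h, then exposed to compound across the concentration series for 72 h. Viability is mean ± SD from three independent experiments.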

[6] = Cytotoxicity against human PNT2 cells assessed as inhibition of cell growth at 10 uM incubated for 72 hrs by WST-8 assay; assay type: toxicity, cell-based
Method in brief: (§2)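 U2OS (WT p53) or normal prostate PNT2 cells were treated for 72 h at the indicated concentrations. Viability is mean ± SD of technical triplicates from two biological experiments.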

[7] = tested on: Cellular tumor antigen p53 (Homo sapiens), P04637 [Y220C]; assay: Stabilization of FLAG-tagged p53Y220C mutant (unknown origin) expressed in human NCI-H1299 cells assessed as upregulation of GADD45A mRNA expression at 3 uM incubated for 24 hrs by RT-qPCR analysis; assay type: cell-based
Method in brief: (§3)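 NCI-H1299 p53Y220C cells were treated with 3 μM or DMSO for 24 h, followed by RT-qPCR of p53 target genes. Each transcript was normalized to GAPDH, then expressed relative to the DMSO control. Values are mean ± SD from three independent experiments.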

[8] = Cytotoxicity against human U2OS cells harboring wild type p53 assessed as inhibition of cell growth at 10 uM incubated for 72 hrs by WST-8 assay; assay type: toxicity, cell-based; method in brief: as §2
BXPC-3 = assay: Antiproliferative activity against human BXPC-3 cells harboring p53Y220C mutant assessed as inhibition of cell growth incubated for 72 hrs by WST-8 assay; assay type: functional
Method in brief: (§4)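 BxPC3 or NUGC-3 cells were treated with DMSO or compound over a concentration range for 72 h before the viability read-out. Values are mean ± SD of technical triplicates from three biological experiments.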

[9] = tested on: Cellular tumor antigen p53 (Homo sapiens), P04637 [Y220C]; assay: Induction of p53Y220C mutant acetylation in human BXPC-3 cells expressing p300/CBP assessed as increase in p53 acetylation at lysine 382 residue at 1 to 10 uM incubated for 24 hrs by western blot analysis; assay type: cell-based; settings: dose 1-10 µM
Method in brief: (§5)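 BxPC3 or NUGC-3 cells, which endogenously carry p53Y220C, were dosed at 1, 3 or 10 μM (or DMSO) for 24 h. Lysates were immunoblotted for p53 and p53 K382ac, with vinculin loading control. Blots are representative of two independent experiments.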

PNT2 = assay: Cytotoxicity against human PNT2 cells assessed as inhibition of cell growth incubated for 72 hrs by WST-8 assay; assay type: toxicity, cell-based; settings: pnt2, 72 h; method in brief: as §2
[10] = tested on: Cellular tumor antigen p53 (Homo sapiens), P04637 [Y220C]; assay: Stabilization of FLAG-tagged p53Y220C mutant (unknown origin) expressed in human NCI-H1299 cells assessed as upregulation of p21 mRNA expression at 3 uM incubated for 24 hrs by RT-qPCR analysis; assay type: cell-based; method in brief: as §3
[11] = tested on: Cellular tumor antigen p53 (Homo sapiens), P04637 [Y220C]; assay: Stabilization of FLAG-tagged p53Y220C mutant (unknown origin) expressed in human NCI-H1299 cells assessed as downregulation of E2F1 mRNA expression at 3 uM incubated for 24 hrs by RT-qPCR analysis; assay type: cell-based; method in brief: as §3
U2OS = assay: Cytotoxicity against human U2OS cells harboring wild type p53 assessed as inhibition of cell growth incubated for 72 hrs by WST-8 assay; assay type: toxicity, cell-based; method in brief: as §2
NCI-H1299 [12] = assay: Antiproliferative activity against p53-null human NCI-H1299 cells assessed as reduction in cell viability at 0.47 to 15 uM incubated for 3 days by WST-8 assay; assay type: functional, cell-based; settings: dose 0.47-15 µM, time 3.0 day
Method in brief: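 p53-null NCI-H1299 cells were exposed to compound across the concentration series for 72 h before the viability read-out. Data are mean ± SD from three independent experiments.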

[13] = tested on: Cellular tumor antigen p53 (Homo sapiens), P04637 [Y220C]; assay: Induction of p53Y220C mutant acetylation in human NUGC-3 cells expressing p300/CBP assessed as increase in p53 acetylation at lysine 382 residue at 1 to 10 uM incubated for 24 hrs by western blot analysis; assay type: cell-based; settings: dose 1-10 µM; method in brief: as §5
NUGC-3 = assay: Antiproliferative activity against human NUGC-3 cells harboring p53Y220C mutant assessed as inhibition of cell growth incubated for 72 hrs by WST-8 assay; assay type: functional; method in brief: as §4
[14] = tested on: Cellular tumor antigen p53 (Homo sapiens), P04637 [Y220C]; assay: Induction of FLAG-tagged p53Y220C mutant acetylation (unknown origin) expressed in human NCI-H1299 cells assessed as increase in p53 acetylation at lysine 382 residue at 10 uM incubated for 24 hrs by western blot analysis relative to control; assay type: cell-based; method in brief: as §1
[15] = tested on: Cellular tumor antigen p53 (Homo sapiens), P04637 [Y220C]; assay: Stabilization of p53Y220C mutant (unknown origin) assessed as increase in melting temperature at 250 uM by […]
[16] = target: CREB-binding protein/Histone acetyltransferase p300/Cellular tumor antigen p53 (Homo sapiens, UniProt P04637+Q09472+Q92793, Y220C); assay: AceTAC activity at FLAG-tagged p53Y220C mutant (unknown origin) expressed in human NCI-H1299 cells expressing p300/CBP assessed as increase in p53 acetylation at lysine 382 residue incubated for 24 hrs by western blot analysis; assay type: cell-based; method in brief: as §1
[17] = tested on: CREB-binding protein/Histone acetyltransferase p300/Cellular tumor antigen p53 (Homo sapiens), P04637+Q09472+Q92793 [Y220C]; assay: AceTAC activity at FLAG-tagged p53Y220C mutant (unknown origin) expressed in human NCI-H1299 cells expressing p300/CBP assessed as stabilization of protein by measuring increase in aggregation temperature at 100 uM incubated for 1 hr at 32 to 50 degC by CETSA analysis; assay type: cell-based
Method in brief: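 For CETSA, NCI-H1299 (p53Y220C) stable cells were treated with DMSO or 100 μM compound for 1 h, then heated at 32 to 50 °C. Soluble p53 was detected by Western blot. Representative of at least two independent experiments.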

[18] = tested on: CREB-binding protein/Histone acetyltransferase p300/Cellular tumor antigen p53 (Homo sapiens), P04637+Q09472+Q92793 [Y220C]; assay: AceTAC activity at FLAG-tagged p53Y220C mutant (unknown origin) expressed in human NCI-H1299 cells expressing p300/CBP assessed as fold increase in p53 acetylation at lysine 382 residue at 10 uM incubated for 24 hrs by western blot analysis relative to control; assay type: cell-based
Method in brief: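 NCI-H1299 (p53Y220C) cells were exposed to 1, 3 and 10 μM for 24 h, then Western blotted. The K382ac signal was normalized to total p53Y220C and quantified from two independent experiments (±SD), relative to DMSO.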

[19] = tested on: Cellular tumor antigen p53 (Homo sapiens), P04637 [Y220C]; assay: Stabilization of p53Y220C mutant (unknown origin) assessed as increase in melting temperature by […]

Row | SMILES | Activity [1] | Activity [2] | GI50 (NCI-H1299 [3]) | other results
1 | CCn1c2ccc(CNCCCCCCC(=O)NCCOc3ccc(CCc4nc5cc(-c6c(C)noc6C)ccc5n4CCN4CCOCC4)cc3F)cc2c2ccc(-c3cc(C)cs3)cc21 | 219% | Active | 4 µM | 
2 | CCn1c2ccc(CNC)cc2c2ccc(-c3cc(C)cs3)cc21 |  |  | 16 µM | Activity [4]: inactive; Activity (NCI-H1299 [5]): Active; inhibition at 72 h, 10 µM [6]: ~30%; Activity [7]: Active; inhibition at 72 h, 10 µM [8]: 30%; GI50 (BXPC-3): 14 µM; Activity [9]: inactive; GI50 (PNT2): > 10 µM; Activity [10]: Active; Activity [11]: inactive; GI50 (U2OS): > 10 µM; Activity (NCI-H1299 [12]): inactive; Activity [13]: inactive; GI50 (NUGC-3): 10.1 µM; Activity [14]: 26%; ΔTm [15]: 3.7 °C
3 | CCn1c2ccc(CNCCCCCC(=O)NCCOc3ccc(CCc4nc5cc(-c6c(C)noc6C)ccc5n4CCN4CCOCC4)cc3F)cc2c2ccc(-c3cc(C)cs3)cc21 | 176% | Active | 4 µM | 
4 | CCn1c2ccc(CNCCOCCOCCOCCn3cc(COc4ccc(CCc5nc6cc(-c7c(C)noc7C)ccc6n5CCN5CCOCC5)cc4F)nn3)cc2c2ccc(-c3cc(C)cs3)cc21 |  |  |  | pEC50 [16]: 5.73; ΔTm [17]: 4 °C; fold change (FC) [18]: 4
5 | CCn1c2ccc(CNCCC(=O)NCCOc3ccc(CCc4nc5cc(-c6c(C)noc6C)ccc5n4CCN4CCOCC4)cc3F)cc2c2ccc(-c3cc(C)cs3)cc21 | 70% |  | 13 µM | 
6 | CCn1c2ccc(CNCCOCCOCCC(=O)NCCOc3ccc(CCc4nc5cc(-c6c(C)noc6C)ccc5n4CCN4CCOCC4)cc3F)cc2c2ccc(-c3cc(C)cs3)cc21 | 205% | Active | 4 µM | 
7 | CCn1c2ccc(CNCCOCCOCCOCCOCCOCCC(=O)NCCOc3ccc(CCc4nc5cc(-c6c(C)noc6C)ccc5n4CCN4CCOCC4)cc3F)cc2c2ccc(-c3cc(C)cs3)cc21 | 184% | Active | 5 µM | 
8 | CCn1c2ccc(CNCC(=O)NCCOc3ccc(CCc4nc5cc(-c6c(C)noc6C)ccc5n4CCN4CCOCC4)cc3F)cc2c2ccc(-c3cc(C)cs3)cc21 | 60% |  | 18 µM | 
9 | CCn1c2ccc(CNCCCCC(=O)NCCOc3ccc(CCc4nc5cc(-c6c(C)noc6C)ccc5n4CCN4CCOCC4)cc3F)cc2c2ccc(-c3cc(C)cs3)cc21 | 202% | Active | 4 µM | 
10 | CCn1c2ccc(CNCCCCCCCCC(=O)NCCOc3ccc(CCc4nc5cc(-c6c(C)noc6C)ccc5n4CCN4CCOCC4)cc3F)cc2c2ccc(-c3cc(C)cs3)cc21 | 103% | Active | 5 µM | 
11 | CCn1c2ccc(CNCCCC(=O)NCCOc3ccc(CCc4nc5cc(-c6c(C)noc6C)ccc5n4CCN4CCOCC4)cc3F)cc2c2ccc(-c3cc(C)cs3)cc21 | 195% | Active | 4 µM | 
12 | CCn1c2ccc(CNCCOCCOCCOCCOCCC(=O)NCCOc3ccc(CCc4nc5cc(-c6c(C)noc6C)ccc5n4CCN4CCOCC4)cc3F)cc2c2ccc(-c3cc(C)cs3)cc21 | 198% | Active | 4 µM | 
13 | COc1ccc(CCc2nc3cc(-c4c(C)noc4C)ccc3n2CCN2CCOCC2)cc1F |  |  |  | Activity (BXPC-3): inactive; Activity [9]: inactive; Activity (NCI-H1299 [12]): inactive; Activity [13]: inactive; Activity (NUGC-3): inactive
14 | CCn1c2ccccc2c2cc(CNC)ccc21 |  |  |  | ΔTm [19]: 1 °C
15 | CCn1c2ccc(CNCCOCCC(=O)NCCOc3ccc(CCc4nc5cc(-c6c(C)noc6C)ccc5n4CCN4CCOCC4)cc3F)cc2c2ccc(-c3cc(C)cs3)cc21 | 186% | Active | 4 µM | 
16 | CCn1c2ccc(CNCCCCCCCC(=O)NCCOc3ccc(CCc4nc5cc(-c6c(C)noc6C)ccc5n4CCN4CCOCC4)cc3F)cc2c2ccc(-c3cc(C)cs3)cc21 | 196% | Active | 4 µM | 
